# Source: BindingDB's records for doi:10.1021/jm00096a020 (University of California, 1992)
# Several values for one entry are separate records, joined by “and”; a condition that tells them apart may be missing. Identical values can stand only once.
# Tests used:
# [1] = target: HIV-2 protease (Human immunodeficiency virus 2); assay: In vitro Inhibitory activity against HIV-2 protease in the presence of 5%DMSO
# [2] = target: T1, Human immunodeficiency virus type 1 protease (Human immunodeficiency virus 1, UniProt Q72874); assay: Binding affinity against HIV-1 protease
# Outline: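 Purified recombinant HIV-1 protease (6 × 10^-4 mg/mL) preincubated 1 min with inhibitor in 50 mM sodium acetate pH 5.5, 1 mM DTT, 1 mM EDTA, 1 M NaCl. Decapeptide substrate then added, 30–45 min at 37 °C. Activity read by HPLC quantitation of hydrolysis products. Inhibition plotted as a Dixon plot at several substrate concentrations.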
# [3] = target: T1, Human immunodeficiency virus type 1 protease; assay: (§1) Inhibitory concentration against HIV-1 protease in the absence of DMSO
# Outline: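 The water-soluble dipotassium salt was tested against aspartyl proteases with no DMSO present, and IC50 values were determined.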
# [4] = target: T1, Human immunodeficiency virus type 1 protease; assay: Inhibition of HIV-1 protease in 5%DMSO
# Outline: (§2)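 Purified recombinant HIV PR activity was followed by cleavage of a decapeptide substrate. Incubation was 30–45 min at 37 °C, and hydrolysis products were quantified by HPLC.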
# [5] = target: T1, Human immunodeficiency virus type 1 protease; assay: Inhibition of HIV-1 protease in 10% fetal calf serum(FCS)
# Outline: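 COS A6 cells, which constitutively release viral capsids, were exposed to inhibitor in Dulbecco's PBS for 15 min. An equal volume of medium with 10% FCS plus inhibitor was then added and incubation continued for 3.75 h. Capsids were isolated from the supernatant, and polyprotein processing was scored as p24 by ELISA.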
# [6] = target: HIV-2 protease (Human immunodeficiency virus 2); assay: Inhibitory concentration against HIV-2 protease in the absence of DMSO
# HIV-2 protease [7] = assay: ChEBML_158058
# Description: In vitro Inhibitory activity against HIV-2 protease in the presence of 5%DMSO
# Pol polyprotein [8] = target: T2, Pol polyprotein (Human immunodeficiency virus 2, UniProt P88142); assay: ChEBML_159124
# T2 sequence (P88142 whole entry): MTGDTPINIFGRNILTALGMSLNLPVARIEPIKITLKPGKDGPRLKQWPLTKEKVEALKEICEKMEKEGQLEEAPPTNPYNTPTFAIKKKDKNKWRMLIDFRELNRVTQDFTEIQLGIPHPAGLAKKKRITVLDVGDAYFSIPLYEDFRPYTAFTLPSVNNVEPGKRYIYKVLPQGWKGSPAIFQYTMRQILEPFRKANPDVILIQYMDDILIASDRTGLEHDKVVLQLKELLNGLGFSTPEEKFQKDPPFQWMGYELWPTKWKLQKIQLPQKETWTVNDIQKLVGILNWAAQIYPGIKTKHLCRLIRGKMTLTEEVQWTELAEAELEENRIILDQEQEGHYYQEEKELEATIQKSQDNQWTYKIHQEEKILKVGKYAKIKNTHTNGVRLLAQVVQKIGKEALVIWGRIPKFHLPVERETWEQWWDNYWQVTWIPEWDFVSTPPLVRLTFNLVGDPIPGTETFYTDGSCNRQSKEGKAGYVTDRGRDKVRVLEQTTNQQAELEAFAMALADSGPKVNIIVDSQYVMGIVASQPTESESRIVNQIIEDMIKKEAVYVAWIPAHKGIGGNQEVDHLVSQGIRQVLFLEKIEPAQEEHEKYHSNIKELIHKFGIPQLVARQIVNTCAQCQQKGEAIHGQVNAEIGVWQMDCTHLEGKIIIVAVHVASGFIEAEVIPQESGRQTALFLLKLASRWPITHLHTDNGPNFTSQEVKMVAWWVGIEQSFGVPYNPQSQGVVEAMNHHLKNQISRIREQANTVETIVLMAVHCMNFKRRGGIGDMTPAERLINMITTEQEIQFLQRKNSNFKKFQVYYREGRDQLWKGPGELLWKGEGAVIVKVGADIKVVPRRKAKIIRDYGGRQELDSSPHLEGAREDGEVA
# Description: (§3) Inhibition of HIV-2 protease in 5%DMSO
# [9] = target: T1, Human immunodeficiency virus type 1 protease; assay: ChEBML_79800
# Description: as §1
# Pol polyprotein [10] = target: T2, Pol polyprotein; assay: as §3
# Outline: as §2
# HIV-1 protease = assay: Inhibitory concentration against HIV-1 protease
# Outline: as §2
# HIV-2 protease [11] = assay: Inhibitory concentration against HIV-2 protease
# Outline: as §2
SMILES,IC50 [1] [nM],Ki [2] [nM],IC50 [3] [nM],IC50 [4] [nM],IC50 [5],IC50 [6] [nM],IC50 (HIV-2 protease [7]) [nM],IC50 (Pol polyprotein [8]) [nM],IC50 [9] [nM],IC50 (Pol polyprotein [10]) [nM],IC50 (HIV-1 protease) [nM],IC50 (HIV-2 protease [11]) [nM]
CC1=C(CCC(=O)O)/C2=C/c3c(CCC(=O)O)c(C)c4[n]3[Mn][n]3/c(c(C)c(C(COC(=O)C5=CC5)OC(=O)C5=CC5)/c3=C/C3=NC(=C\4)/C(C(COC(=O)C4=CC4)OC(=O)C4C=C4)=C3C)=C\C1=N2 (stereo not drawn),1200,85,100,400,65000 nM,700,–,–,–,–,–,–
CC1=C(CCC(=O)O)c2cc3nc(cc4[nH]c(cc5[nH]c(cc1n2)c(C)c5C(COC(=O)C1=CCC1)OC(=O)C1=CCC1)c(C)c4C(COC(=O)C1=CCC1)OC(=O)C1=CCC1)C(C)=C3CCC(=O)O (stereo not drawn),–,–,–,–,10000 nM,–,550,–,–,–,–,–
CC1=C(CCC(=O)O)/C2=C/c3c(CCC(=O)O)c(C)c4[n]3[Cu][n]3/c(c(C)c(C(COC(=O)C5=CC5)OC(=O)C5=CC5)/c3=C/C3=NC(=C\4)/C(C(COC(=O)C4=CC4)OC(=O)C4=CC4)=C3C)=C\C1=N2 (stereo not drawn),–,140,725,975,> 70000 nM,–,470,2200,–,–,–,–
CC1=C(CCC(=O)O)/C2=C/c3c(CCC(=O)O)c(C)c4[n]3[Co][n]3/c(c(C)c(C(COC(=O)C5=CC5)OC(=O)C5=CC5)/c3=C/C3=NC(=C\4)/C(C(COC(=O)C4=CC4)OC(=O)C4=CC4)=C3C)=C\C1=N2 (stereo not drawn),–,–,–,–,25000 nM,–,–,1500,2250,–,–,–
CC1=C(CCC(=O)O)c2cc3nc(cc4[nH]c(cc5[nH]c(cc1n2)c(C)c5C(COC(=O)C1=CC1)OC(=O)C1=CC1)c(C)c4C(COC(=O)C1=CC1)OC(=O)C1=CC1)C(C)=C3CCC(=O)O (stereo not drawn),–,–,–,185,25000 nM and > 150000 nM,–,–,700,–,700,50,230
